# Test results published in ChEMBL document CHEMBL1773055, “A chemotype that inhibits three unrelated pathogenic targets: the botulinum neurotoxin serotype A light chain, P. falciparum malaria, and the Ebola filovirus” (J Med Chem, 2011).
# Assays:
# [1] = tested on: Plasmodium falciparum; assay: Antimalarial activity against Plasmodium falciparum D6; type: functional, organism-based
# [2] = tested on: Plasmodium falciparum; assay: Antimalarial activity against Plasmodium falciparum W2; type: functional, organism-based
# [3] = tested on: Plasmodium falciparum; assay: Antimalarial activity against Plasmodium falciparum C235; type: functional, organism-based
# [4] = tested on: Plasmodium falciparum; assay: Resistance index, ratio of IC50 for Plasmodium falciparum W2 to IC50 for Plasmodium falciparum D6; type: functional
# Summary of the method: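 P. falciparum clones D6 (CQ/MFQ-susceptible, Sierra I/UNC), W2 (CQ-resistant, MFQ-susceptible, Indochina I) and TM91C235 (CQ- and MFQ-resistant, South-East Asian) were tested in a modified Desjardins in vitro susceptibility screen, giving IC50 and IC90. Resistance index is IC50 of the resistant strain divided by IC50 against D6 (W2/D6, C235/D6).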
# [5] = tested on: Plasmodium falciparum; assay: Resistance index, ratio of IC50 for Plasmodium falciparum C235 to IC50 for Plasmodium falciparum D6; type: functional
# [6] = molecular target: Botulinum neurotoxin type A (Clostridium botulinum) (UniProt P0DPI0); assay: (§1) Inhibition of clostridium botulinum Botulinum neurotoxin type A light chain at 20 uM
# Sequence of Botulinum neurotoxin type A (Clostridium botulinum) (P0DPI0 2-448 limits assumed): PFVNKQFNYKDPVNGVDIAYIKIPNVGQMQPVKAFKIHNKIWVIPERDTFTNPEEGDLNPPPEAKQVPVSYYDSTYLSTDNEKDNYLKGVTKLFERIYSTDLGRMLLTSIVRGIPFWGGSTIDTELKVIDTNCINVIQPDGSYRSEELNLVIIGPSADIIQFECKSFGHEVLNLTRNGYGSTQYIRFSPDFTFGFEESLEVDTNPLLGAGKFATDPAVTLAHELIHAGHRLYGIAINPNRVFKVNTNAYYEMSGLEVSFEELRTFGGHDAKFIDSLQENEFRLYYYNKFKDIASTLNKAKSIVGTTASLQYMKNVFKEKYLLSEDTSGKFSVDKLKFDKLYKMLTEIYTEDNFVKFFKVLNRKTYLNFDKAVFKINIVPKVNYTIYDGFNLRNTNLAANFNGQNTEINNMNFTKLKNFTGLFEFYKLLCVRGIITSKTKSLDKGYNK
# Summary of the method: (§2)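 Recombinant BoNT/A LC and peptide substrate were incubated in 40 mM HEPES–0.05% Tween pH 7.3 with 0.5 mg/ml BSA and 50 μM excess ZnCl2 at 37°C, with compound at 20 μM. Reactions were quenched with TFA, and substrate hydrolysis was quantified by reverse-phase HPLC peak areas. Percent inhibition was measured in duplicate.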
# [7] = molecular target: Botulinum neurotoxin type A (Clostridium botulinum, UniProt P0DPI0); assay: as §1; summary of the method: as §2
# Sequence of Botulinum neurotoxin type A (P0DPI0 2-448 limits assumed): as above
# [8] = tested on: Ebolavirus; assay: Antiviral activity against Zaire ebolavirus expressing enhanced GFP in Vero 76 cells at 20 uM after 48 hrs by standard Plaque assay; type: functional; conditions: Orthoebolavirus
# [9] = tested on: Ebolavirus; assay: Antiviral activity against Zaire ebolavirus expressing enhanced GFP in Vero 76 cells after 48 hrs by standard Plaque assay; type: functional, cell-based; conditions: Orthoebolavirus
# [10] = tested on: Vero; assay: Cytotoxicity against african green monkey Vero 76 cells at 20 uM; type: cell-based; conditions: chlorocebus sabaeus
# [11] = Inhibition of beta-hematin formation assessed as drug-hematin ratio for 50% inhibition by BHIA assay; type: functional
# [12] = Inhibition of beta-hematin formation; type: functional
# [13] = tested on: RAW264.7; assay: Cytotoxicity against rat RAW264.7 cells by MTT assay; type: cell-based; conditions: for IC50: Mus musculus, RAW264.7; for IC90: […]
# Summary of the method: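 RAW 264.7 cells were seeded at 2.5×10^4 per well about 12 h before dosing. They were exposed to 0.29–48 μg/ml compound for 48 h at 37°C, 5% CO2. Viability was read by MTT reduction, with a DMSO control. Runs were in duplicate, and IC50 came from sigmoidal variable-slope dose-response fits.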
# [14] = Selectivity index, ratio of IC50 for […] cells to IC50 for Plasmodium falciparum D6; type: toxicity, cell-based; conditions: read-out: Ratio IC50
# [15] = Selectivity index, ratio of IC50 for […] cells to IC50 for Plasmodium falciparum W2; type: toxicity, cell-based; conditions: read-out: Ratio IC50
# [16] = Selectivity index, ratio of IC50 for […] cells to IC50 for Plasmodium falciparum C235; type: toxicity, cell-based; conditions: read-out: Ratio IC50
# [17] = Selectivity index, ratio of IC90 for […] cells to IC90 for Plasmodium falciparum D6; type: toxicity, cell-based
# [18] = Selectivity index, ratio of IC90 for […] cells to IC90 for Plasmodium falciparum W2; type: toxicity, cell-based
# [19] = Selectivity index, ratio of IC90 for […] cells to IC90 for Plasmodium falciparum C235; type: toxicity, cell-based
# [20] = tested on: Liver microsomes; assay: Half life in human liver microsomes; type: ADME, Microsome
# Summary of the method: (§3)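 Compound at 10 μM was incubated with mouse or human liver microsomes (1 mg/mL protein) in 0.1 M sodium phosphate pH 7.4 with an NADPH-regenerating system at 37°C, started by G6PD. Samples were quenched with cold acetonitrile at 0, 10, 30 and 60 min and analysed by LC-MS/MS. Half-life = 0.693/k.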
# [21] = tested on: Liver; assay: Half life in mouse liver microsomes; type: ADME, Microsome; summary of the method: as §3
# [22] = Cytotoxicity against human NCI60 cells; type: functional
Structure (SMILES),IC50 [1],IC90 [1],IC50 [2],IC90 [2],IC50 [3],IC90 [3],Ratio IC50 [4],Ratio IC50 [5],inhibition [6],other results
C[C@@H]1CC[C@H]2[C@@H](C)C(=O)O[C@@H]3O[C@@]4(C)CC[C@@H]1[C@]32OO4 [ARTEMISININ],9 nM,12.8 nM,6.7 nM,11.5 nM,13 nM,17.4 nM,–,–,–,–
Cc1cc(NCCN)c2ccc3c(ccc4c(NCCN)cc(C)nc43)c2n1.Cl,270 nM,355 nM,871 nM,1790 nM,1020 nM,1760 nM,3.22,3.78,62.7%,Ki [7]: 8700 nM
Cc1cc(NCCCN2CCCC2)c2ccc3c(ccc4c(NCCCN5CCCC5)cc(C)nc43)c2n1.Cl,14.8 nM,39.4 nM,7.75 nM,25.4 nM,34.3 nM,95.2 nM,0.52,2.31,73.5%,–
Cc1cc(NCCCN2CCCCC2)c2ccc3c(ccc4c(NCCCN5CCCCC5)cc(C)nc43)c2n1.Cl,9.26 nM,17.4 nM,6.98 nM,22.5 nM,24.8 nM,41.2 nM,0.75,2.68,66.1%,inhibition at 20 µM [8]: 100%; IC50 [9]: 5000 nM; Activity [10]: < 20%
Cc1cc(NCCCCN)c2ccc3c(ccc4c(NCCCCN)cc(C)nc43)c2n1,–,–,–,–,–,–,–,–,72.2%,–
Cc1cc(NCCN2CCCCC2)c2ccc3c(ccc4c(NCCN5CCCCC5)cc(C)nc43)c2n1.Cl,8.79 nM,13.2 nM,5.5 nM,15.4 nM,10.6 nM,14.9 nM,0.62,1.2,63.4%,–
Cc1cc(NCCN(C)C)c2ccc3c(ccc4c(NCCN(C)C)cc(C)nc43)c2n1.Cl,–,20.8 nM,9.19 nM,31.2 nM,15.3 nM,26 nM,0.59,0.98,57%,–
Cc1cc(NCCCN(C)C)c2ccc3c(ccc4c(NCCCN(C)C)cc(C)nc43)c2n1.Cl,103 nM,210 nM,353 nM,709 nM,54.8 nM,699 nM,3.41,0.53,68.9%,–
CCN(CC)CCCC(C)Nc1ccnc2cc(Cl)ccc12 (centres undefined) [CHLOROQUINE],–,16.1 nM,–,698 nM,–,373 nM,–,–,–,–
Cc1cc(NCCN2CCCC2)c2ccc3c(ccc4c(NCCN5CCCC5)cc(C)nc43)c2n1.Cl,16.8 nM,32.3 nM,8.11 nM,28 nM,25.9 nM,40.3 nM,0.48,1.54,60.3%,IC50 [11]: 0.401 equiv; inhibition [12]: Dose-dependent effect
Cc1cc(NCCCN)c2ccc3c(ccc4c(NCCCN)cc(C)nc43)c2n1.Cl,708 nM,1010 nM,1700 nM,3260 nM,2030 nM,3050 nM,2.4,2.87,70%,–
Cc1cc(NCCCN2CCOCC2)c2ccc3c(ccc4c(NCCCN5CCOCC5)cc(C)nc43)c2n1.Cl,5.23 nM,8.47 nM,2 nM,6.38 nM,8.05 nM,17.4 nM,0.38,1.54,55.6%,IC50 [13]: 7480 nM; IC90 [13]: 11000 nM; IC50 [11]: 0.52 equiv; selectivity ratio [14]: 1430; selectivity ratio [15]: 3740; selectivity ratio [16]: 929; selectivity ratio [17]: 1300; selectivity ratio [18]: 1730; selectivity ratio [19]: 635; t1/2 [20]: 0.667 h; t1/2 [21]: > 1 h; inhibition at 20 µM [8]: 96%; IC50 [9]: 2500 nM; Activity [10]: < 20%; inhibition (INH) [22]: 92%; inhibition [12]: Dose-dependent effect
Cc1cc(NCCN2CCOCC2)c2ccc3c(ccc4c(NCCN5CCOCC5)cc(C)nc43)c2n1.Cl,5.93 nM,12.6 nM,6.12 nM,11.5 nM,9.84 nM,16.5 nM,1.03,1.66,39%,IC50 [13]: 10200 nM; IC90 [13]: 29900 nM; IC50 [11]: 0.473 equiv; selectivity ratio [14]: 1720; selectivity ratio [15]: 1660; selectivity ratio [16]: 1030; selectivity ratio [17]: 2370; selectivity ratio [18]: 2600; selectivity ratio [19]: 1820; t1/2 [20]: > 1 h; t1/2 [21]: > 1 h; inhibition at 20 µM [8]: 53%; inhibition (INH) [22]: 91%; inhibition [12]: Dose-dependent effect
CCN(CC)CCCNc1cc(C)nc2c1ccc1c2ccc2c(NCCCN(CC)CC)cc(C)nc21.Cl,30 nM,49.5 nM,8.65 nM,46.7 nM,66.5 nM,286 nM,0.29,2.22,64.7%,–
